Test results: ChEMBL document CHEMBL1130328, “Synthesis and pharmacological activity of deltorphin and dermorphin-related glycopeptides” (J Med Chem, 1997)

Legend:
[1] = organism: Cavia porcellus; test: Bioactivity in vitro in guinea pig ileum (GPI) isolated organ preparation; type: functional
Outline: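 Guinea pig ileum segment (2–3 cm) in 20 mL bath with 70 μM hexamethonium and 0.125 μM mepyramine, 95% O2/5% CO2, 36 °C. Transmural stimulation 0.5 ms pulses at 0.1 Hz, 1.5× maximal-twitch voltage. 1 g load, 45 min equilibration, isotonic recording. Dose–response curves run against a reference agonist. Means of six experiments.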

[2] = biological target: Delta-type opioid receptor (Rattus norvegicus, UniProt P33533); test: Opioid receptor delta 1 binding affinity by displacement of radioligand [3H][D-Pen]-enkephalin (DPDPE) from rat brain membrane synaptosomes; type: subcellular
[3] = biological target: Mu-type opioid receptor (Rattus norvegicus, UniProt P33535); test: Opioid receptor mu 1 binding affinity by displacement of radioligand [3H][DAla,MePhe,Gly-ol]enkephalin (DAGO) from rat brain membrane synaptosomes; type: subcellular
Outline: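 Rat brain (male Sprague–Dawley) P2 synaptosomes, preincubated to remove endogenous opioids and washed. Incubated 120 min at 22 °C, 1.6 mg protein, in duplicate, with 0.62 nM [3H]DPDPE (δ) or 0.68 nM [3H]DAGO (μ). Nonspecific binding with 1–2 μM unlabelled ligand. Filtration, scintillation counting. Five to seven concentrations. Ki from IC50 by Cheng–Prusoff, mean ± SE, n = 3–9.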

[4] = organism: Oryctolagus cuniculus; test: Bioactivity in vitro in rabbit jejunum (RJ) isolated organ preparation; type: functional
Outline: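 Rabbit jejunum on isotonic transducer under 1 g load, equilibrated 45 min while recording spontaneous activity without washing. Dose–response curves run against a reference agonist. At least four jejunum preparations, each from a different rabbit. Means of six experiments.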

Sequence of Delta-type opioid receptor (P33533 whole entry): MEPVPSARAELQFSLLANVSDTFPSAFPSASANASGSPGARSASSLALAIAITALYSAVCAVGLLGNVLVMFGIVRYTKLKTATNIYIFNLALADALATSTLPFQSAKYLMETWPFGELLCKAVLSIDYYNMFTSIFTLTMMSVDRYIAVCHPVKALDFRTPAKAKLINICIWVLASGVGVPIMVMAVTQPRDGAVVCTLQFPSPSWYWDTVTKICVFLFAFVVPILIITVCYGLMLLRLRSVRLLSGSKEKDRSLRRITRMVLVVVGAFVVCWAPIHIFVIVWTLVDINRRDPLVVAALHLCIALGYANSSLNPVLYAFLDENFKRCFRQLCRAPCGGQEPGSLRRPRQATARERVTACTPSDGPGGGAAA
Sequence of Mu-type opioid receptor (P33535 whole entry): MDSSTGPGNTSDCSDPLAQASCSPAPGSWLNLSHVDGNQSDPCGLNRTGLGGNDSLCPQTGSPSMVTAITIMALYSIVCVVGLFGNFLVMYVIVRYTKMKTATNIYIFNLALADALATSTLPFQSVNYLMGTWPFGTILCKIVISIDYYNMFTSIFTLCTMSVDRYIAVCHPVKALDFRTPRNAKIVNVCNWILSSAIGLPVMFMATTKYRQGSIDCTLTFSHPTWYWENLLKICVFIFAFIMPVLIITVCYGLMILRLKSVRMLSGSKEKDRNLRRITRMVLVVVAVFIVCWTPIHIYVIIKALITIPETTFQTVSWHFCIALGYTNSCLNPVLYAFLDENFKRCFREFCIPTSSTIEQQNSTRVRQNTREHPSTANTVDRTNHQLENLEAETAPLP

Row | SMILES | IC50 [1] | Ki [2] | Ki [3] | IC50 [4]
1 | C[C@H](O[C@H]1O[C@@H](CO)[C@H](O)[C@@H](O)[C@@H]1O)[C@H](NC(=O)[C@@H]1CCCN1C(=O)[C@H](Cc1ccc(O)cc1)NC(=O)CNC(=O)[C@H](Cc1ccccc1)NC(=O)[C@@H](C)NC(=O)[C@@H](N)Cc1ccc(O)cc1)C(=O)NCC(N)=O | 3.1 nM | 67 nM | 0.29 nM | 
2 | CC(=O)OC[C@H]1O[C@H](O[C@H](C)[C@H](NC(=O)[C@H](Cc2ccccc2)NC(=O)[C@@H](C)NC(=O)[C@@H](N)Cc2ccc(O)cc2)C(=O)N[C@@H](Cc2ccc(O)cc2)C(=O)N2CCC[C@H]2C(=O)N[C@@H](CO)C(N)=O)[C@H](OC(C)=O)[C@H](OC(C)=O)[C@H]1OC(C)=O | > 4000 nM | 22600 nM | 4400 nM | 
3 | CC(C)[C@H](NC(=O)[C@H](CC(=O)O)NC(=O)[C@H](Cc1ccccc1)NC(=O)[C@@H](C)NC(=O)[C@@H](N)Cc1ccc(O)cc1)C(=O)N[C@H](C(=O)N[C@H](C(=O)NCC(N)=O)[C@@H](C)O[C@H]1O[C@H](CO)[C@@H](O)[C@H](O)[C@H]1O)C(C)C |  | 1.55 nM | 579 nM | 995 nM
4 | CC(=O)OC[C@@H]1O[C@H](O[C@H](C)[C@H](NC(=O)[C@@H]2CCCN2C(=O)[C@H](Cc2ccc(O)cc2)NC(=O)CNC(=O)[C@H](Cc2ccccc2)NC(=O)[C@@H](C)NC(=O)[C@@H](N)Cc2ccc(O)cc2)C(=O)NCC(N)=O)[C@@H](OC(C)=O)[C@H](OC(C)=O)[C@H]1OC(C)=O | 22.1 nM | 86.8 nM | 0.46 nM | 
5 | CC(=O)OC[C@@H]1O[C@H](O[C@@H](C)[C@H](NC(=O)[C@@H](NC(=O)[C@@H](NC(=O)[C@H](CC(=O)O)NC(=O)[C@H](Cc2ccccc2)NC(=O)[C@@H](C)NC(=O)[C@@H](N)Cc2ccc(O)cc2)C(C)C)C(C)C)C(=O)NCC(N)=O)[C@@H](OC(C)=O)[C@H](OC(C)=O)[C@H]1OC(C)=O |  | 1.3 nM | 635 nM | 890 nM
6 | CC(C)[C@H](NC(=O)[C@H](CC(=O)O)NC(=O)[C@H](Cc1ccccc1)NC(=O)[C@@H](C)NC(=O)[C@@H](N)Cc1ccc(O)cc1)C(=O)N[C@H](C(=O)NCC(N)=O)C(C)C [DELTORPHIN C] |  |  |  | 510 nM
7 | CC(C)[C@H](NC(=O)[C@@H](NC(=O)[C@@H](NC(=O)[C@H](Cc1ccccc1)NC(=O)[C@@H](C)NC(=O)[C@@H](N)Cc1ccc(O)cc1)[C@@H](C)O[C@H]1O[C@H](CO)[C@@H](O)[C@@H](O)[C@H]1O)C(C)C)C(=O)NCC(N)=O |  | 9500 nM | 1990 nM | > 4000 nM
8 | CC(=O)OC[C@H]1O[C@H](O[C@H](C)[C@H](NC(=O)[C@H](Cc2ccccc2)NC(=O)[C@@H](C)NC(=O)[C@@H](N)Cc2ccc(O)cc2)C(=O)N[C@H](C(=O)N[C@H](C(=O)NCC(N)=O)C(C)C)C(C)C)[C@H](OC(C)=O)[C@@H](OC(C)=O)[C@@H]1OC(C)=O |  | 2110 nM | 1520 nM | > 4000 nM
9 | C[C@@H](NC(=O)[C@@H](N)Cc1ccc(O)cc1)C(=O)N[C@@H](Cc1ccccc1)C(=O)NCC(=O)N[C@@H](Cc1ccc(O)cc1)C(=O)N1CCC[C@H]1C(=O)N[C@@H](CO)C(N)=O [DERMORPHIN] | 2.1 nM |  | 0.28 nM | 
10 | C[C@@H](NC(=O)[C@@H](N)Cc1ccc(O)cc1)C(=O)N[C@@H](Cc1ccccc1)C(=O)N[C@H](C(=O)N[C@@H](Cc1ccc(O)cc1)C(=O)N1CCC[C@H]1C(=O)N[C@@H](CO)C(N)=O)[C@@H](C)O[C@H]1O[C@H](CO)[C@@H](O)[C@H](O)[C@H]1O | 3400 nM | 1760 nM | 1700 nM | 
